Experimental data published in ChEMBL document CHEMBL1145002, “Isoform-selective substrates of nitric oxide synthase” (J Med Chem, 2003).

Experiments:
[1] = biological target: T1, Nitric oxide synthase 3 (Homo sapiens) (UniProt P29474); assay: Evaluation as substrate of endothelial nitric oxide synthase by hemoglobin assay using NOHA as control
T1 sequence (whole entry): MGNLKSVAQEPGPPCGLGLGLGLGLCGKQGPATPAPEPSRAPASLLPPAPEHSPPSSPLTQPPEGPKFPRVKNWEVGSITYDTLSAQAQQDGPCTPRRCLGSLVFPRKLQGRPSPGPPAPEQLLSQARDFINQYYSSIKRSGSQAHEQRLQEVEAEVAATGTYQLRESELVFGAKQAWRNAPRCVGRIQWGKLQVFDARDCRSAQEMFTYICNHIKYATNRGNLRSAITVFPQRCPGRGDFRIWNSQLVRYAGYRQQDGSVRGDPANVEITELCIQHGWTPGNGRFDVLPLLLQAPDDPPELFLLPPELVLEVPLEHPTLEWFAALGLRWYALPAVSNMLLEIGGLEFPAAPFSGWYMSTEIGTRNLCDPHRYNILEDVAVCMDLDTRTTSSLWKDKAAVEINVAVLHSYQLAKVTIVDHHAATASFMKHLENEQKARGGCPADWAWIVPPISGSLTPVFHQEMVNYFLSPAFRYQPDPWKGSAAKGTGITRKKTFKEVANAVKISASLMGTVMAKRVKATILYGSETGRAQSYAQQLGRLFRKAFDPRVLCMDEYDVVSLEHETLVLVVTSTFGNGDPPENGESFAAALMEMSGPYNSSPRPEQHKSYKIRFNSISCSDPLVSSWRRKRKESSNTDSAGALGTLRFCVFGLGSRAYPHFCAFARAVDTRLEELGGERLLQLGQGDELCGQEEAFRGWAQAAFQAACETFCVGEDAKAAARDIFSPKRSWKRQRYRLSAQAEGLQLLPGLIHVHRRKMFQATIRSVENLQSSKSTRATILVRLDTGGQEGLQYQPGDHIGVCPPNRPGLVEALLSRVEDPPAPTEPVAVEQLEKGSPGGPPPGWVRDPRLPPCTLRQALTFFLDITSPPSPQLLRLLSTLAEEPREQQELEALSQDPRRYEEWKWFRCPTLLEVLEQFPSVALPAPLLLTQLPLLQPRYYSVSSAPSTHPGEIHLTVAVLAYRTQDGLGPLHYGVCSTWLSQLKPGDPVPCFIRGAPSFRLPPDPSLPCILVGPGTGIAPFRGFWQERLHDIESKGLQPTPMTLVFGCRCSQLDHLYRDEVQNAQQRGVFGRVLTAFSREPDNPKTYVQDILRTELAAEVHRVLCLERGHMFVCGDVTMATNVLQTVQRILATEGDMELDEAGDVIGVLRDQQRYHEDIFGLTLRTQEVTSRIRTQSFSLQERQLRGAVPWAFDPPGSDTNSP
Procedure, shortened: (§1)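 Oxyhemoglobin-to-methemoglobin conversion was read at 401 nm (ε 38 mM⁻¹ cm⁻¹) at 37 °C to give initial NO rates. Conditions were 0.5–1 unit enzyme in 50 mM HEPES pH 7.4 with 15 μM oxyhemoglobin, SOD, catalase, 200 μM NADPH, 4 μM FAD/FMN, 5 μM BH₄, 2–5 mM DTT and 0.5 mM substrate, plus 1 mM CaCl₂ and 10 μg/mL CaM. Rates are reported relative to NOHA (100%), mean ± SD of ≥3 experiments.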

[2] = biological target: T2, Nitric oxide synthase, inducible (Mus musculus) (UniProt P29477); assay: Evaluation as substrate of Inducible nitric oxide synthase by hemoglobin assay using NOHA as control; format: functional
T2 sequence (whole entry): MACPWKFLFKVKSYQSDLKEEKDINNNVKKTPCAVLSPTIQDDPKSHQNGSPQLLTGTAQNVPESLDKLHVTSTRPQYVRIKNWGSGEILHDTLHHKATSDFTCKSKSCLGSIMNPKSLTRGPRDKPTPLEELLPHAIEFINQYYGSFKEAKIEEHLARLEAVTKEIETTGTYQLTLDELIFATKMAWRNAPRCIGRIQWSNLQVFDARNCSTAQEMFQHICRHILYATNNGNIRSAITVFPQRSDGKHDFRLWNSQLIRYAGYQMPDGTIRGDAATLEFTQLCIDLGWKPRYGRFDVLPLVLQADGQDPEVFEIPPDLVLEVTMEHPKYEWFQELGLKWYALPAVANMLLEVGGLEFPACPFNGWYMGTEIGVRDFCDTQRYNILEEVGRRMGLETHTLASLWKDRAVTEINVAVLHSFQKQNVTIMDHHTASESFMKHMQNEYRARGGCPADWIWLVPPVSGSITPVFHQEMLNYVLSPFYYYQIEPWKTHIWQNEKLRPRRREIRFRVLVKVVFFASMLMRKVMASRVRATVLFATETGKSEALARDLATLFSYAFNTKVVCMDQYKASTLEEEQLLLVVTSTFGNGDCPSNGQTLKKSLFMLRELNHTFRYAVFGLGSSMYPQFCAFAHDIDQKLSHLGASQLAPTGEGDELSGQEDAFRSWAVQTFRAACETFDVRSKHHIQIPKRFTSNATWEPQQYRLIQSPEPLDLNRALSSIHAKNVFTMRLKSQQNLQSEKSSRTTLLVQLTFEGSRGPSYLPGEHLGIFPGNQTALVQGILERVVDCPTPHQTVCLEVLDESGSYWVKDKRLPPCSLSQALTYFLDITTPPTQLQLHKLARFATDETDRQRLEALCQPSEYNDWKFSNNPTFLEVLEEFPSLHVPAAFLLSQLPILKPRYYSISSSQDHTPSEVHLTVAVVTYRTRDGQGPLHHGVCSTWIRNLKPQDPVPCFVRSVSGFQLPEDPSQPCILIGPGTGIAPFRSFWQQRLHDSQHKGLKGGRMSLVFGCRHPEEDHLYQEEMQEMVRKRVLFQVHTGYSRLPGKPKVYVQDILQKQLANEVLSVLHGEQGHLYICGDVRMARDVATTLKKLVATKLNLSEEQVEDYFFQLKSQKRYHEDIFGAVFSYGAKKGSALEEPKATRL
Procedure, shortened: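 Initial NO-synthesis rate at 37 °C by spectrophotometric oxyhemoglobin assay. The cuvette held 0.5–1 unit enzyme in 50 mM HEPES pH 7.4 with 15 μM oxyhemoglobin, SOD, catalase, 200 μM NADPH, 4 μM FAD/FMN, 5 μM BH₄, 2–5 mM DTT, 0.5 mM substrate and 1 mM magnesium acetate. Methemoglobin formation was followed at 401 nm (ε 38 mM⁻¹ cm⁻¹). Rates are given as % of NOHA, mean ± SD, n≥3.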

[3] = biological target: Nitric oxide synthase 1 (Rattus norvegicus) (UniProt P29476); assay: Evaluation as substrate of Neuronal nitric oxide synthase by hemoglobin assay using NOHA as control; procedure, shortened: as §1
Chain of Nitric oxide synthase 1 (Rattus norvegicus) (P29476 whole entry): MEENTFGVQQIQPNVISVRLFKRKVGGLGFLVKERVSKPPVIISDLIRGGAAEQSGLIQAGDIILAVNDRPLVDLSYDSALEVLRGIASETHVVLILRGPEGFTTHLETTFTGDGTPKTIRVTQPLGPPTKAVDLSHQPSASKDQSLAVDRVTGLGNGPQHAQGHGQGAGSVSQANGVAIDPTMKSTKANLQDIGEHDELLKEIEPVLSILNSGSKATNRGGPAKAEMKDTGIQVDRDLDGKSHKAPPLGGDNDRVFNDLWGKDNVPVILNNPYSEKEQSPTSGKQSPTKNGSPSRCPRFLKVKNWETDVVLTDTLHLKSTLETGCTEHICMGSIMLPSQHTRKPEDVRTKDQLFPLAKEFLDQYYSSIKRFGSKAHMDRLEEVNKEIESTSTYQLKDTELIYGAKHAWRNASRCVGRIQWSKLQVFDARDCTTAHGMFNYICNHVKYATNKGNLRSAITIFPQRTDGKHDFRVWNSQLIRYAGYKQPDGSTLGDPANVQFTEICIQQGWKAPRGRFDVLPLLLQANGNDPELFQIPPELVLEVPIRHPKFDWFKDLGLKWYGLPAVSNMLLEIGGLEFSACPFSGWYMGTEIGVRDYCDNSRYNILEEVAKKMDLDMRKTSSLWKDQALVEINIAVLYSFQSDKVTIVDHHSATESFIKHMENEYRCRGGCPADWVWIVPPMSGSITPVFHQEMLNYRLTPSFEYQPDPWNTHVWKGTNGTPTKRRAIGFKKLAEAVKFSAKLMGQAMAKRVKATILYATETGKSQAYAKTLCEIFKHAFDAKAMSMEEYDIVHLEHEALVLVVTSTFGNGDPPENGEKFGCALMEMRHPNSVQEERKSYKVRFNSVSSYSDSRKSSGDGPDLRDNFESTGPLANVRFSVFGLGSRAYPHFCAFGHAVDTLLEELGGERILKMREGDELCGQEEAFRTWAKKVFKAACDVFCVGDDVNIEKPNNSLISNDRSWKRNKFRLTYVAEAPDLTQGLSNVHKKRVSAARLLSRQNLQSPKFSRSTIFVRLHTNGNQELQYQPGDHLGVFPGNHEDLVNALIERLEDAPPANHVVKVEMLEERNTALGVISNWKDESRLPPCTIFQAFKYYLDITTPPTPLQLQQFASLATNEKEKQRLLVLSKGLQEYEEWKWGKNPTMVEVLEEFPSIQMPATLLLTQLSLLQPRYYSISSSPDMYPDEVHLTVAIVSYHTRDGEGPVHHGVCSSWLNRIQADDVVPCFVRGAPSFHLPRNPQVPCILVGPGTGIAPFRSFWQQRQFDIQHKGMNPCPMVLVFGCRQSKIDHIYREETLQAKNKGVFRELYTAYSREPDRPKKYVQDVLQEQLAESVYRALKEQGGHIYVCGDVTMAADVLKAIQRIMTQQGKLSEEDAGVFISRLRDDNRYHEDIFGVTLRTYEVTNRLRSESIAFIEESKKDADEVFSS

| Structure (SMILES) | NO formation [1] [%] | NO formation [2] [%] | NO formation [3] [%] |
| --- | --- | --- | --- |
| N/C(=N/CC1CC1)NO | < 0.5 | < 0.5 | < 0.5 |
| N/C(=N\O)N1CCOCC1 | < 0.5 | < 0.5 | < 0.5 |
| N=C(N)NCC1CC1 | < 0.5 | < 0.5 | < 0.5 |
| CC(C)NC(=N)NO | 38 | 15 | 70 |
| N/C(=N/C1CC1)NO | 26 | < 0.5 | 70 |
| CCCCN(C)C(=N)NO | < 0.5 | < 0.5 | < 0.5 |
| C#CCC/N=C(/N)NO | < 0.5 | 28 | 37 |
| CCCC/N=C(/N)NOCc1ccccc1 | < 0.5 | < 0.5 | < 0.5 |
| N=C(N)NCCC[C@H](N)C(=O)O | 38 | 50 | 72 |
| CCCC/N=C(/N)NOC | < 0.5 | < 0.5 | < 0.5 |
| CC1CC1CN=C(N)N (stereo not drawn) | < 0.5 | < 0.5 | < 0.5 |
| N/C(=N\O)N1CCCC1 | < 0.5 | < 0.5 | < 0.5 |
| C/C=C/C/N=C(/N)NO | < 0.5 | < 0.5 | 5 |
| C/C=C/CN=C(N)N | < 0.5 | < 0.5 | < 0.5 |
| CCCCN/C(N)=N/O | 20 | 42 | 64 |
| CCCCN=C(N)N | < 0.5 | 6 | < 0.5 |
